Assays:
Assay type in all cases: functional
SNB-75 = assay: Growth inhibition of human SNB75 cells at 10 uM after 48 hrs by sulforhodamine B assay relative to control; details: SNB-75, 48 h, read-out: GI
Method in brief: (§1)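 NCI-60 human cancer cell line screen, single dose of 10 μM for 48 h. Cellular protein content read by sulforhodamine B staining; growth inhibition expressed relative to untreated control.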

NCI-H322M [1] = assay: Growth inhibition of human NCI-H322M cells after 48 hrs by sulforhodamine B assay
Method in brief: (§2)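 NCI-60 panel follow-up: five concentrations from 10 nM to 100 μM, 48 h exposure. Growth read by sulforhodamine B protein staining. GI50 derived from the concentration-response, with the concentration for total growth inhibition (TGI) also recorded when below 100 μM.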

IGROV-1 [2] = assay: Growth inhibition of human IGROV1 cells after 48 hrs by sulforhodamine B assay; details: IGROV-1, 48 h
Method in brief: (§3)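 NCI-60 panel screen. Cells were exposed for 48 h at five concentrations between 10 nM and 100 μM. Cellular protein was read by sulforhodamine B staining, and GI50 and total growth inhibition (TGI) concentrations were derived.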

NCI-H322M [3] = assay: Growth inhibition of human NCI-H322M cells at 10 uM after 48 hrs by sulforhodamine B assay relative to control; details: read-out: GI
Method in brief: (§4)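 NCI-60 human cancer cell line screen, single-dose pass: cells exposed to 10 μM for 48 h. Cellular protein content read out by sulforhodamine B staining, and growth inhibition expressed relative to untreated control.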

HCT-15 = assay: Growth inhibition of human HCT15 cells after 48 hrs by sulforhodamine B assay; details: HCT-15, 48 h; method in brief: as §3
COLO 205 [4] = assay: Growth inhibition of human COLO205 cells at 10 uM after 48 hrs by sulforhodamine B assay relative to control; details: COLO 205, 48 h, read-out: GI
Method in brief: (§5)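 NCI-60 single-dose screen at 10 μM for 48 h. Percent growth inhibition was measured by sulforhodamine B staining of cellular protein.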

786-0 [5] = assay: Growth inhibition of human 786-0 cells after 48 hrs by sulforhodamine B assay; details: 786-0, 48 h; method in brief: as §3
RPMI-8226 [6] = assay: Growth inhibition of human RPMI8226 cells after 48 hrs by sulforhodamine B assay; details: RPMI-8226, 48 h; method in brief: as §2
A498 = assay: Growth inhibition of human A498 cells after 48 hrs by SRB assay; details: A498, 48 h
Method in brief: (§6)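 In-house assay. Cells were seeded into 96-well plates at a density for exponential growth and treated with a concentration range for 48 h. They were then fixed in 10% (w/v) TCA and stained with sulforhodamine B. The 50% growth-inhibitory concentration relative to control cells was calculated as the mean of three repeats ± standard deviation.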

A549 = assay: Growth inhibition of human A549/ATCC cells after 48 hrs by sulforhodamine B assay; details: A549, 48 h; method in brief: as §3
SK-MEL-28 = assay: Growth inhibition of human SK-MEL-28 cells after 48 hrs by sulforhodamine B assay; details: SK-MEL-28, 48 h; method in brief: as §2
HOP-62 [7] = assay: Growth inhibition of human HOP62 cells after 48 hrs by sulforhodamine B assay; details: HOP-62, 48 h; method in brief: as §3
T47D = assay: Growth inhibition of human T47D cells at 10 uM after 48 hrs by sulforhodamine B assay relative to control; details: read-out: GI; method in brief: as §1
OVCAR-3 = assay: Growth inhibition of human OVCAR3 cells after 48 hrs by sulforhodamine B assay; details: OVCAR-3, 48 h; method in brief: as §2
Hs-578T = assay: Growth inhibition of human Hs 578T cells after 48 hrs by sulforhodamine B assay; method in brief: as §3
UACC-62 = assay: Growth inhibition of human UACC62 cells at 10 uM after 48 hrs by sulforhodamine B assay relative to control; details: UACC-62, 48 h, read-out: GI; method in brief: as §1
OVCAR-8 = assay: Growth inhibition of human OVCAR8 cells at 10 uM after 48 hrs by sulforhodamine B assay relative to control; details: OVCAR-8, 48 h, read-out: GI; method in brief: as §4
SF-539 = assay: Growth inhibition of human SF539 cells at 10 uM after 48 hrs by sulforhodamine B assay relative to control; details: SF-539, 48 h, read-out: GI; method in brief: as §4
K562 = assay: Growth inhibition of human K562 cells after 48 hrs by sulforhodamine B assay; details: K562, 48 h; method in brief: as §3
NCI/ADR-RES = assay: Growth inhibition of human NCI-ADR-RES cells at 10 uM after 48 hrs by sulforhodamine B assay relative to control; details: read-out: GI; method in brief: as §4
786-0 [8] = assay: Growth inhibition of human 786-0 cells at 10 uM after 48 hrs by sulforhodamine B assay relative to control; details: 786-0, 48 h, read-out: GI; method in brief: as §5
MCF7 = assay: Growth inhibition of human MCF7 cells at 10 uM after 48 hrs by sulforhodamine B assay relative to control; details: MCF7, 48 h, read-out: GI; method in brief: as §5
HT-29 = assay: Growth inhibition of human HT-29 cells after 48 hrs by SRB assay; details: HT-29, 48 h; method in brief: as §6
M14 = assay: Growth inhibition of human M14 cells after 48 hrs by sulforhodamine B assay; details: M14, 48 h; method in brief: as §3
LOX IMVI [9] = assay: Growth inhibition of human LOXIMVI cells at 10 uM after 48 hrs by sulforhodamine B assay relative to control; details: read-out: GI; method in brief: as §5
MDA-MB-231 = assay: Growth inhibition of human MDA-MB-231 cells at 10 uM after 48 hrs by sulforhodamine B assay relative to control; details: MDA-MB-231, 48 h, read-out: GI; method in brief: as §5
CCRF-CEM = assay: Growth inhibition of human CCRF-CEM cells after 48 hrs by sulforhodamine B assay; method in brief: as §3
HOP-62 [10] = assay: Growth inhibition of human HOP62 cells at 10 uM after 48 hrs by sulforhodamine B assay relative to control; details: HOP-62, 48 h, read-out: GI; method in brief: as §5
IGROV-1 [11] = assay: Growth inhibition of human IGROV1 cells at 10 uM after 48 hrs by sulforhodamine B assay relative to control; details: IGROV-1, 48 h, read-out: GI; method in brief: as §5
SK-MEL-2 = assay: Growth inhibition of human SK-MEL-2 cells after 48 hrs by sulforhodamine B assay; details: SK-MEL-2, 48 h; method in brief: as §2
NCI-H23 = assay: Growth inhibition of human NCI-H23 cells at 10 uM after 48 hrs by sulforhodamine B assay relative to control; details: NCI-H23, 48 h, read-out: GI; method in brief: as §4
LOX IMVI [12] = assay: Growth inhibition of human LOXIMVI cells after 48 hrs by sulforhodamine B assay; method in brief: as §3
RPMI-8226 [13] = assay: Growth inhibition of human RPMI8226 cells at 10 uM after 48 hrs by sulforhodamine B assay relative to control; details: RPMI-8226, 48 h, read-out: GI; method in brief: as §4
HOP-92 = assay: Growth inhibition of human HOP92 cells at 10 uM after 48 hrs by sulforhodamine B assay relative to control; details: HOP-92, 48 h, read-out: GI; method in brief: as §5
SNB-19 = assay: Growth inhibition of human SNB19 cells after 48 hrs by sulforhodamine B assay; details: SNB-19, 48 h; method in brief: as §2
COLO 205 [14] = assay: Growth inhibition of human COLO205 cells after 48 hrs by sulforhodamine B assay; details: COLO 205, 48 h; method in brief: as §3

## Cc1noc(C)c1-c1cc(O)cc(C(O)c2ccccc2)c1 (stereo not given)
SNB-75
  inhibition of growth at 10 µM: 113%
NCI-H322M [1]
  GI50: 8.41 µM
IGROV-1 [2]
  GI50: 23.2 µM
NCI-H322M [3]
  inhibition of growth at 10 µM: 52.4%
HCT-15
  GI50: 3.52 µM
COLO 205 [4]
  inhibition of growth at 10 µM: 62.9%
786-0 [5]
  GI50: 27.1 µM
RPMI-8226 [6]
  GI50: 1940 nM
  TGI: 9.7 µM
A498
  GI50: 1580 to 2600 nM
  TGI: 20.3 µM
A549
  GI50: 22.4 µM
SK-MEL-28
  GI50: 9.15 µM
HOP-62 [7]
  GI50: 4.89 µM
T47D
  inhibition of growth at 10 µM: 52.9%
OVCAR-3
  GI50: 6.64 µM
Hs-578T
  GI50: 1930 nM
  TGI: 90.7 µM
UACC-62
  inhibition of growth at 10 µM: 68.5%
OVCAR-8
  inhibition of growth at 10 µM: 61.4%
SF-539
  inhibition of growth at 10 µM: 37.5%
K562
  GI50: 8.69 µM
NCI/ADR-RES
  inhibition of growth at 10 µM: 40.8%
786-0 [8]
  inhibition of growth at 10 µM: 45.2%
MCF7
  inhibition of growth at 10 µM: 79.1%
HT-29
  GI50: 4.54 to 5.79 µM
M14
  GI50: 4.48 µM
LOX IMVI [9]
  inhibition of growth at 10 µM: 72.7%
MDA-MB-231
  inhibition of growth at 10 µM: 37.6%
CCRF-CEM
  GI50: 14.8 µM
HOP-62 [10]
  inhibition of growth at 10 µM: 52.8%
IGROV-1 [11]
  inhibition of growth at 10 µM: 54%
SK-MEL-2
  GI50: 23.5 µM
NCI-H23
  inhibition of growth at 10 µM: 31.9%
LOX IMVI [12]
  GI50: 3.6 µM
  TGI: 80.5 µM
RPMI-8226 [13]
  inhibition of growth at 10 µM: 85.1%
HOP-92
  inhibition of growth at 10 µM: 74.4%
SNB-19
  GI50: 5.69 µM
COLO 205 [14]
  GI50: 5.25 µM
